# Columns and labels:
# Format in all cases: functional
# Enterococcus faecium = test: In vitro antibacterial activity against Streptococcus faecium ATCC 8043
# In short: (§1)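 Twofold agar dilution in brain-heart infusion agar, test range 200 to 0.005 µg/mL, made from a 2000 µg/mL stock. Organisms grown overnight in BHI broth at 36 °C. About 10⁴ organisms inoculated per plate, then incubated 18 h at 36 °C. MIC taken as the lowest concentration giving no visible growth.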
# Escherichia coli = test: In vitro antibacterial activity against Escherichia coli Juhl; in short: as §1
# Staphylococcus aureus [1] = test: In vitro antibacterial activity against Staphylococcus aureus ATCC 6538P; in short: as §1
# Klebsiella pneumoniae = test: In vitro antibacterial activity against Klebsiella pneumoniae 8045; in short: as §1
# Acinetobacter sp. = test: In vitro antibacterial activity against Acinetobacter species CMX669; in short: as §1
# Klebsiella aerogenes = test: In vitro antibacterial activity against Enterobacter aerogenes ATCC 13048; in short: as §1
# Staphylococcus aureus [2] = test: In vitro antibacterial activity against Staphylococcus aureus CMX 686B; in short: as §1
# [3] = tested on: Staphylococcus epidermidis; test: In vitro antibacterial activity against Staphylococcus epidermidis 3519; in short: as §1
# Streptococcus pyogenes = test: In vitro antibacterial activity against Streptococcus pyogenes 930; in short: as §1
# Pseudomonas aeruginosa [4] = test: In vitro antibacterial activity against Pseudomonas aeruginosa K799/WT; in short: as §1
# Pseudomonas aeruginosa [5] = test: In vitro antibacterial activity against Pseudomonas aeruginosa 5007; in short: as §1
# Mus musculus [6] = test: In vivo antibacterial activity against systemic infection caused by Escherichia coli Juhl in mice.
# In short: (§2)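 CF-1 female mice, about 20 g. Infected ip with 0.5 mL of an 18-h BHI culture diluted in 5% hog gastric mucin to 100× LD₅₀. LD₅₀ set by 10-fold dilutions (Reed–Muench, day 6). Compound given in water or dilute NaOH, sc or po, total dose split at 1 and 5 h post-infection. At least 3 dose levels, 10 mice each. Deaths followed 6 days. ED₅₀ from day-6 cumulative mortality by trimmed Logit, with 95% confidence limits.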
# Mus musculus [7] = test: In vivo dose(po) inhibiting systemic infections caused by Escherichia coli Juhl in mice.; in short: as §2
# Mus musculus [8] = test: In vivo dose(sc) inhibiting systemic infections caused by Escherichia coli Juhl in mice.; in short: as §2
# Mus musculus [9] = test: In vivo dose(sc) inhibiting systemic infections caused by Staphylococcus aureus NCTC 10649 in mice; in short: as §2
# Mus musculus [10] = test: In vivo dose(sc) inhibiting systemic infections caused by Escherichia coli Juhl in mice
# In short: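 Female CF-1 mice (~20 g) infected ip with 0.5 mL of 18-h BHI culture of E. coli Juhl diluted in 5% (w/v) hog gastric mucin to 100 times LD50 (LD50 from 10-fold dilutions, day-6 mortality, Reed-Muench). Compound dissolved in water (HCl salt) or dilute NaOH then water, given sc split equally at 1 and 5 h post-infection. 10 mice per dose, ≥3 doses. Deaths recorded 6 days; ED50 from day-6 cumulative mortality by trimmed Logit.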
# Mus musculus [11] = test: In vivo antibacterial activity against systemic infection caused by Staphylococcus aureus NCTC 10649 in mice
# Mus musculus [12] = test: In vivo dose(po) inhibiting systemic infections caused by Pseudomonas aeruginosa 5007 in mice; in short: as §2
# Mus musculus [13] = test: In vivo antibacterial activity against systemic infection caused by Escherichia coli Juhl in mice; in short: as §2
# Mus musculus [14] = test: In vivo dose(po) inhibiting systemic infections caused by Escherichia coli Juhl in mice; in short: as §2
# Mus musculus [15] = test: In vivo dose(sc) inhibiting systemic infections caused by Pseudomonas aeruginosa 5007 in mice; in short: as §2
# Mus musculus [16] = test: In vivo antibacterial activity against systemic infection caused by Pseudomonas aeruginosa 5007 in mice
# Mus musculus [17] = test: In vivo dose(po) inhibiting systemic infections caused by Staphylococcus aureus NCTC 10649 in mice; in short: as §2
# Mus musculus [18] = test: In vivo dose(po) inhibiting systemic infections caused by Pseudomonas aeruginosa 5007 in mice.; in short: as §2
# Mus musculus [19] = test: In vivo dose(sc) inhibiting systemic infections caused by Staphylococcus aureus NCTC 10649 in mice.; in short: as §2
# Mus musculus [20] = test: In vivo antibacterial activity against systemic infection caused by Pseudomonas aeruginosa 5007 in mice.; in short: as §2
# Mus musculus [21] = test: In vivo dose(po) inhibiting systemic infections caused by Staphylococcus aureus NCTC 10649 in mice.; in short: as §2
# Mus musculus [22] = test: In vivo antibacterial activity against systemic infection caused by Staphylococcus aureus NCTC 10649 in mice.; in short: as §2
# Mus musculus [23] = test: In vivo dose(sc) inhibiting systemic infections caused by Pseudomonas aeruginosa 5007 in mice.; in short: as §2
# Mus musculus [24] = test: In vivo antibacterial activity against systemic infection caused by Escherichia coli juhl in mice.; in short: as §2
MIC (Enterococcus faecium) [µg/mL],MIC (Escherichia coli) [µg/mL],MIC (Staphylococcus aureus [1]) [µg/mL],MIC (Klebsiella pneumoniae) [µg/mL],MIC (Acinetobacter sp.) [µg/mL],MIC (Klebsiella aerogenes) [µg/mL],MIC (Staphylococcus aureus [2]) [µg/mL],MIC [3] [µg/mL],MIC (Streptococcus pyogenes) [µg/mL],MIC (Pseudomonas aeruginosa [4]) [µg/mL],MIC (Pseudomonas aeruginosa [5]) [µg/mL],Structure (SMILES),ED50 (Mus musculus [7]) [mg/kg],ED50 (Mus musculus [8]) [mg/kg],further results
1.56,0.39,0.05,0.1,0.39,0.39,0.05,0.2,0.78,3.1,3.1,O=C(O)c1cn(-c2ccc(F)cc2)c2nc(N3CCC(O)C3)c(F)cc2c1=O (stereo unspecified),–,–,–
3.1,0.1,0.2,0.2,0.39,3.1,0.39,0.78,1.56,1.56,1.56,CC1CN(c2nc3c(cc2F)c(=O)c(C(=O)O)cn3-c2ccc(F)cc2F)CCN1 (stereo unspecified),3.9,1.4,MIC (Mus musculus [6]): 0.1 µg/mL
1.56,0.2,0.2,0.1,0.78,0.78,0.2,0.39,1.56,1.56,0.78,CN1CCN(c2cc3c(cc2F)c(=O)c(C(=O)O)cn3-c2ccc(F)cc2)CC1.Cl [DIFLOXACIN HYDROCHLORIDE],–,–,–
1.56,0.05,0.2,0.02,0.2,0.2,0.2,0.39,0.78,0.39,0.39,Cl.O=C(O)c1cn(-c2ccc(F)cc2)c2cc(N3CCNCC3)c(F)cc2c1=O [SARAFLOXACIN HYDROCHLORIDE],4.3,0.6,ED50 (Mus musculus [18]): 21.4 mg/kg; ED50 (Mus musculus [19]): 1.6 mg/kg; MIC (Mus musculus [20]): 0.39 µg/mL; MIC (Mus musculus [6]): 0.05 µg/mL; ED50 (Mus musculus [21]): 6.5 mg/kg; MIC (Mus musculus [22]): 0.12 µg/mL; ED50 (Mus musculus [23]): 1.6 mg/kg

Structure (SMILES),MIC (Enterococcus faecium) [µg/mL],MIC (Escherichia coli) [µg/mL],MIC (Staphylococcus aureus [1]) [µg/mL],MIC (Klebsiella pneumoniae) [µg/mL],MIC (Acinetobacter sp.) [µg/mL],MIC (Klebsiella aerogenes) [µg/mL],MIC (Staphylococcus aureus [2]) [µg/mL],MIC [3] [µg/mL],MIC (Streptococcus pyogenes) [µg/mL],MIC (Pseudomonas aeruginosa [4]) [µg/mL],MIC (Pseudomonas aeruginosa [5]) [µg/mL],ED50 (Mus musculus [7]) [mg/kg],ED50 (Mus musculus [8]) [mg/kg],further results
O=C(O)c1cn(C2CC2)c2cc(N3CCNCC3)c(F)cc2c1=O [CIPROFLOXACIN],0.2,–,0.2,0.02,1.56,0.05,0.39,0.39,0.39,0.1,0.1,–,–,ED50 (Mus musculus [9]): 1.6 mg/kg; ED50 (Mus musculus [10]): 0.2 mg/kg; MIC (Mus musculus [11]): 0.25 µg/mL; ED50 (Mus musculus [12]): 13.3 mg/kg; MIC (Mus musculus [13]): 0.02 µg/mL; ED50 (Mus musculus [14]): 1.9 mg/kg; ED50 (Mus musculus [15]): 2.1 mg/kg; MIC (Mus musculus [16]): 0.1 µg/mL; ED50 (Mus musculus [17]): 15.5 mg/kg
CCn1cc(C(=O)O)c(=O)c2cc(F)c(N3CCNCC3)cc21 [NORFLOXACIN],0.78,0.1,0.78,0.1,6.2,0.2,0.78,1.56,3.1,0.39,0.39,–,–,–
NC1CCN(c2nc3c(cc2F)c(=O)c(C(=O)O)cn3-c2ccc(F)cc2F)C1 (stereo unspecified) [TOSUFLOXACIN],0.2,0.02,0.05,0.02,0.1,0.1,0.05,0.1,0.2,0.39,0.2,1.3,0.2,ED50 (Mus musculus [18]): 4.9 mg/kg; ED50 (Mus musculus [19]): 0.2 mg/kg; MIC (Mus musculus [20]): 0.2 µg/mL; ED50 (Mus musculus [21]): 1.4 mg/kg; MIC (Mus musculus [22]): 0.03 µg/mL; ED50 (Mus musculus [23]): 3.6 mg/kg; MIC (Mus musculus [24]): 0.02 µg/mL

# Source: ChEMBL document CHEMBL1123369, “Synthesis and structure-activity relationships of new arylfluoronaphthyridine antibacterial agents” (1986)
